# Reference: PubChem BioAssay AID504383 (The Scripps Research Institute Molecular Screening Center, 2011)
# Hit rate of the full screen: of about 2,500 compounds, about 1,200 (48%) were called active. So high a share suggests a set chosen from earlier hits. This is one part of the list. Values without a mark were called inactive.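 How the source made its calls: active means mean activation above the low control average plus 3 SD, as set in the primary screen (cut at about 12% in these data); inactive means the rest.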
# Biological target: Troponin I, cardiac muscle (Homo sapiens) + Troponin T, cardiac muscle (Homo sapiens) + Troponin C, slow skeletal and cardiac muscles (Homo sapiens) (UniProt P19429+P45379+P63316)
# Assay: cardiac RTF calcium sensitivity activators, confirmation, biochemical, IANBD-TnC fluorescence, triplicate (AID 504383);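 further: 0% = DMSO at 0.472 mM calcium and 100% = DMSO at 2.9 mM calcium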
# Details: IANBD-labeled cardiac RTF, Ca2+ sensitivity fluorescence; at 7.2 µM; hits give high values; scaled from EC20 to saturating calcium; tested at EC20 calcium, 0.472 mM
# Method in brief: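 Material: labelled regulated thin filaments; Reagent: 0.472 mM calcium; Incubation: 15 min compound incubation with filaments at 25 °C; Detection: filament fluorescence intensity; Evaluation: fluorescence increase normalised to calcium controls; Benchmarks: low control EC20 calcium, high control EC100 calcium.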
row,SMILES,activation
1,Cc1ccc(S(=O)(=O)NC(C)(C)CN2CCC(Cc3ccccc3)CC2)cc1,21.5% (active)
2,Cn1cc(/C=C/c2cc[n+](C)cc2)c2cc(F)ccc21,6.92%
3,C=CCOc1ccc(CNc2ccc3[nH]c(=O)[nH]c3c2)cc1OCC,25% (active)
4,CCN(CC)c1ccc2cc(-c3nnc(-c4ccncc4)o3)c(=O)oc2c1,18.1% (active)
5,Cc1cccc(C)c1NC(=O)CN(C1CCCCC1)S(C)(=O)=O,9.63%
6,CC(C)Sc1nc2ccc(Br)cc2[nH]1,56.5% (active)
7,Cc1cccn2c(=O)c3cc(C#N)c(=NC(=O)c4cccs4)n(CCCOC(C)C)c3nc12,4.3%
8,Cc1cc(N2C(=O)C(O)=C(C(=O)c3cccs3)C2c2ccc(F)cc2)no1 (configuration not stated),23.8% (active)
9,C/C(=N/Nc1ccnc2cc(Cl)ccc12)c1ccc(N)cc1,18.9% (active)
10,COc1cc([C@@H]2[C@H]3CN(C)CC=C3C(C#N)=C(N)C2(C#N)C#N)cc2c1OCO2,4.84%
11,Cc1ccc(N=Cc2sc(O)c3ccccc23)cc1,7.98%
12,FC(F)(F)c1ccc(-c2nc(=S)[nH][nH]2)cc1,8.3%
13,Fc1ccc(OCc2nnc(SCCN3CCOCC3)o2)cc1,4.25%
14,CCN(CC)C(=O)c1ccc(/C=C/c2c[nH]c3ccccc23)[n+](C)c1,11.1%
15,CCOC(=O)/C(C#N)=C\c1ccc(N2CCN(C/C=C/c3ccccc3)CC2)cc1,4.67%
16,O=C(c1ccc([N+](=O)[O-])cc1[N+](=O)[O-])n1cnc2ccccc21,-1.33%
17,O=c1[nH]ncc2c3ccccc3n(Cc3cccc(Cl)c3)c12,-2.41%
18,CCOC(=O)CC(=O)CSc1nc(-c2ccc3c(c2)OCO3)cc(C(F)(F)F)c1C#N,13.6% (active)
19,O=C(CNC(=O)c1cccc(Cl)c1)N/N=C/c1cccnc1,11%

row,SMILES,activation
1,O=C(CSCc1c(F)cccc1Cl)Nc1ccccc1C(=O)N1CCOCC1,11.5%
2,Cc1ccc(C)c(N2CCN(C(=O)CN3C(=S)NC(C)(C)CC3C)CC2)c1 (configuration not stated),42.4% (active)
3,O=C(c1cccs1)N1CCN=C1SCc1cccc(F)c1,0.56%
4,O=[N+]([O-])c1ccc(N2N=C(c3ccccc3)CC2c2ccccc2O)cc1 (configuration not stated),127% (active)
5,COc1cccc2c1C(=O)c1c(O)c3c(c(O)c1C2=O)C[C@@](O)(C(=O)CO)C[C@@H]3OC1CC(N)C(O)C(C)O1 (some centres not stated),9.17%
6,C=CCNc1oc(COc2ccc(C)cc2)nc1C#N,25.2% (active)
7,Nc1nc(SCC(=O)Nc2ccccc2)nc2nc3c(cc12)CCCC3,12.6% (active)
8,CCC(C(=O)O)N1C(=O)/C(=C/c2cccn2C)SC1=S (configuration not stated),52.1% (active)
9,CCCCN1C(=O)/C(=C/C=C2/CC(C)(C)CN2C)SC1=S,2.58%
10,CN1/C(=C\C=C2/SC(=S)N(CC(=O)O)C2=O)C(C)(C)c2ccccc21,7.05%
11,Nc1ccc2nc(-c3ccccc3)cnc2c1,83.1% (active)
12,N#C/C(=C\c1ccc(N2CCCCC2)o1)C(=O)Nc1cccc(Br)c1,5.9%
13,S=C1NC2=C(CCC/C2=C\c2ccccc2)C(c2ccccc2)N1 (configuration not stated),8.03%
14,COC(=O)CCN(C(=O)c1ccc([N+](=O)[O-])cc1)c1ccccn1,19.7% (active)
15,O=C(CSc1nc2ccccc2s1)NNC(=S)Nc1ccccc1,482% (active)
16,Cc1ccc(N2C3=C(C(=O)CC(C)(C)C3)C(c3cn(C)nc3C)C3=C2CC(C)(C)CC3=O)cc1,35.1% (active)
17,O=C(O)c1cccc2c1-c1c(cccc1[N+](=O)[O-])C2,1890% (active)
18,CN1CCS/C1=C\C=C1/SC(=S)N(CC(=O)O)C1=O,12.1% (active)
19,CCCCOc1cccc(C2C(C(=O)c3cccs3)=C(O)C(=O)N2Cc2cccnc2)c1 (configuration not stated),-3.36%

row,SMILES,activation
1,O=C1c2cccc3c([N+](=O)[O-])ccc(c23)C(=O)N1Cc1cccnc1,3.03%
2,Cc1ccccc1C1CC(=O)Oc2cc(O)ccc21 (configuration not stated),-1.84%
3,O=C(OCCN1C(=O)c2cccc3c(N4CCOCC4)ccc(c23)C1=O)c1ccc(Cl)cc1,25.9% (active)
4,CC(Oc1ccc(F)cc1)C(=O)Nc1sc2c(c1C(=O)NCc1cccnc1)CCCC2 (configuration not stated),83.6% (active)
5,COc1cccc(CNC(=O)CCC(=O)N2CC(C)Oc3ccccc32)c1OC (configuration not stated),4.26%
6,Cc1ccc(N=Nc2c(O)[nH]c3ccc(F)cc23)cc1,20.6% (active)
7,COC(=O)c1cc2c(C)c(C)c3ccccn3c-2c1C(=O)OC,5.27%
8,COc1cc(/C=C/c2sc3ccccc3[n+]2CCCS(=O)(=O)[O-])ccc1O,7.82%
9,O=C(N/C(=C/c1cn(-c2ccccc2)nc1-c1ccccc1)C(=O)N1CCOCC1)c1ccc(Cl)cc1Cl,12.7% (active)
10,CCOC(=O)C1(Cc2cccc(OC)c2)CCN(Cc2ccon2)CC1,12.7% (active)
11,CCc1ccccc1NC(=O)COc1ccc2c(=O)c(Oc3cc(C)ccc3C)coc2c1,2310% (active)
12,COc1ccc(Cl)cc1NC(=O)CN(C)C(=O)COc1ccccc1F,4.03%
13,CN(C)C=Nc1c(Br)cc(Br)c2nonc12,31.3% (active)
14,COc1ccccc1N1CCN(c2ccc([N+](=O)[O-])cc2Cl)CC1,90.7% (active)
15,O=C1c2ccsc2SCCN1Cc1ccc(F)cc1,27.7% (active)
16,Cc1ccc(C(=O)N(C)CC(=O)Nc2cccc(F)c2)cc1S(=O)(=O)N1CCCCC1,6.56%
17,O=C1C=C(NCc2ccco2)CC(c2ccc(Cl)cc2)C1 (configuration not stated),4.86%
18,CC1(C)CCN2CCC(C)(C)c3c(O)ccc1c32,42.4% (active)
19,O=C(CCSc1ccccc1)N1CCN(C(=O)c2ccco2)CC1,135% (active)
